Each compound was assayed on Rattus norvegicus (assay: Inhibition of passive cutaneous anaphylaxis in male Sprague-Dawley rats following 10 mg/kg p.o. administration.). Conditions: route oral.
Format: functional
Method in brief: (§1)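 IgE antiserum raised in male Sprague-Dawley rats (ca. 200 g) by immunization with Ascaris suum extract (2 then 0.2 mg protein), bled 2 weeks after the second dose. Recipients got 0.05 mL diluted antiserum intracutaneously on the back. Blued area (product of two diameters) was read at 30 min.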
CCCc1cc(C(=O)Nc2nn[nH]n2)nc(-c2ccccc2)c1 gave an inhibition in vivo at 10 mg/kg of 85%. Compound CCc1ccc(-c2cc(C)cc(C(=O)Nc3nn[nH]n3)n2)cc1 has an inhibition in vivo at 10 mg/kg of 100%. With O=C(Nc1nn[nH]n1)c1cccc(-c2ccccc2)n1 the inhibition in vivo at 10 mg/kg was 81%. With COc1cc(C(=O)Nc2nn[nH]n2)nc(-c2ccc(OC)c(OC)c2)c1 the inhibition in vivo at 10 mg/kg was 51%.

Each compound was assayed on Rattus norvegicus (assay: Antiallergic activity against passive cutaneous anaphylaxis (PCA) in male Sprague-Dawley rats after 3.0 mg/kg oral administration;p<0.1.). Conditions: not given.
Format: functional
Method in brief: as §1
CCCc1cc(C(=O)Nc2nn[nH]n2)nc(-c2ccccc2)c1 was tested, and the inhibition in vivo at 3 mg/kg was 22%. CCc1ccc(-c2cc(C)cc(C(=O)Nc3nn[nH]n3)n2)cc1 gave an inhibition in vivo at 3 mg/kg of 35%.

What follows are compounds tested on Rattus norvegicus (assay: Antiallergic activity against passive cutaneous anaphylaxis (PCA) in male Sprague-Dawley rats after 3.0 mg/kg oral administration;p<0.1). Conditions: not given.
Format: functional
Method in brief: as §1
CCOc1cc(C(=O)Nc2nn[nH]n2)nc(-c2ccccc2)c1 showed an inhibition in vivo at 3 mg/kg of 51%. In the case of COc1cc(C(=O)Nc2nn[nH]n2)nc(-c2ccc(C(C)(C)C)cc2)c1, the inhibition in vivo at 3 mg/kg is reported as 68%. With Cc1ccc(-c2cc(C(C)C)cc(C(=O)Nc3nn[nH]n3)n2)cc1 the inhibition in vivo at 3 mg/kg was 42%. In the case of COc1cc(C(=O)Nc2nn[nH]n2)nc(-c2ccc(OC)c(OC)c2)c1, the inhibition in vivo at 3 mg/kg is reported as 62%. Compound Cc1cc(C(=O)Nc2nn[nH]n2)nc(-c2cccc(N)c2)c1 has an inhibition in vivo at 3 mg/kg of 50%.

What follows are compounds tested on Rattus norvegicus (assay: Antiallergic activity against passive cutaneous anaphylaxis (PCA) in male Sprague-Dawley rats after 1.0 mg/kg oral administration). Conditions: not given.
Format: functional
Method in brief: as §1
Compound CCc1ccc(-c2cc(Cl)cc(C(=O)Nc3nn[nH]n3)n2)cc1 has an inhibition in vivo at 1 mg/kg of 49%. Cc1cc(C(=O)Nc2nn[nH]n2)nc(-c2ccc(N)cc2)c1 showed an inhibition in vivo at 1 mg/kg of 75%. For COc1cccc(-c2cc(Cl)cc(C(=O)Nc3nn[nH]n3)n2)c1, the inhibition in vivo at 1 mg/kg was 51%.

Each compound was assayed on Rattus norvegicus (assay: Inhibition of passive cutaneous anaphylaxis in male Sprague-Dawley rats following 0.3 mg/kg p.o. administration; Not significant.). Conditions: route oral.
Format: functional
Method in brief: as §1
With CCCCc1ccc(-c2cc(C)cc(C(=O)Nc3nn[nH]n3)n2)cc1 the inhibition in vivo at 0.3 mg/kg was 17%.

What follows are compounds tested on Rattus norvegicus (assay: Antiallergic activity against passive cutaneous anaphylaxis (PCA) in male Sprague-Dawley rats after 0.3 mg/kg oral administration). Conditions: not given.
Format: functional
Method in brief: as §1
CCCOc1cc(C(=O)Nc2nn[nH]n2)nc(-c2ccccc2)c1 gave an inhibition in vivo at 0.3 mg/kg of 0%. COc1cccc(-c2cc(Cl)cc(C(=O)Nc3nn[nH]n3)n2)c1 was tested, and the inhibition in vivo at 0.3 mg/kg was 32%.

These compounds were tested on Rattus norvegicus (assay: Antiallergic activity against passive cutaneous anaphylaxis (PCA) in male Sprague-Dawley rats after 10.0 mg/kg oral administration;not statistically significant). Conditions: not given.
Format: functional
Method in brief: as §1
CC(C)Cc1cc(C(=O)Nc2nn[nH]n2)nc(-c2ccccc2)c1 was tested, and the inhibition in vivo at 10 mg/kg was 11%. Compound COc1cc(C(=O)Nc2nn[nH]n2)nc(-c2ccccc2Cl)c1 has an inhibition in vivo at 10 mg/kg of 17%. CCCCc1ccc(-c2cc(CC(C)C)cc(C(=O)Nc3nn[nH]n3)n2)cc1 gave an inhibition in vivo at 10 mg/kg of 13%. With O=C(Nc1nn[nH]n1)c1cc(Cl)cc(-c2ccc([N+](=O)[O-])cc2)n1 the inhibition in vivo at 10 mg/kg was 48%. Cc1ccccc1-c1cc(Cl)cc(C(=O)Nc2nn[nH]n2)n1 showed an inhibition in vivo at 10 mg/kg of 24%. COc1cc(-c2cccc(C(=O)Nc3nn[nH]n3)n2)cc(OC)c1OC showed an inhibition in vivo at 10 mg/kg of 45%. For COc1cc(C(=O)Nc2nn[nH]n2)nc(-c2cc(OC)c(OC)c(OC)c2)c1, the inhibition in vivo at 10 mg/kg was 25%. Compound COc1cc(C(=O)Nc2nn[nH]n2)nc(-c2ccc([N+](=O)[O-])cc2)c1 has an inhibition in vivo at 10 mg/kg of 6%.

Each compound was assayed on Rattus norvegicus (assay: Antiallergic activity against passive cutaneous anaphylaxis (PCA) in male Sprague-Dawley rats after 0.3 mg/kg oral administration;p<0.1). Conditions: not given.
Format: functional
Method in brief: as §1
CCc1ccc(-c2cc(Cl)cc(C(=O)Nc3nn[nH]n3)n2)cc1 was tested, and the inhibition in vivo at 0.3 mg/kg was 13%. Compound Cc1cc(C(=O)Nc2nn[nH]n2)nc(-c2ccc(N)cc2)c1 has an inhibition in vivo at 0.3 mg/kg of 54%. Work on COc1cc(C(=O)Nc2nn[nH]n2)nc(-c2ccc(N)cc2)c1 yielded an inhibition in vivo at 0.3 mg/kg of 12%. CCc1ccc(-c2cccc(C(=O)Nc3nn[nH]n3)n2)cc1 was tested, and the inhibition in vivo at 0.3 mg/kg was 14%. COc1cc(C(=O)Nc2nn[nH]n2)nc(-c2ccccc2OC)c1 gave an inhibition in vivo at 0.3 mg/kg of 35%.

Each compound was assayed on Rattus norvegicus (assay: Antiallergic activity against passive cutaneous anaphylaxis (PCA) in male Sprague-Dawley rats after 3.0 mg/kg oral administration;not statistically significant). Conditions: not given.
Format: functional
Method in brief: as §1
For CCCCc1ccc(-c2cc(CC(C)C)cc(C(=O)Nc3nn[nH]n3)n2)cc1, the inhibition in vivo at 3 mg/kg was 3%. Compound O=C(Nc1nn[nH]n1)c1cc(Cl)cc(-c2ccc([N+](=O)[O-])cc2)n1 has an inhibition in vivo at 3 mg/kg of 23%. With COc1cc(-c2cccc(C(=O)Nc3nn[nH]n3)n2)cc(OC)c1OC the inhibition in vivo at 3 mg/kg was 15%. In the case of Cc1ccc(-c2cc(Cl)cc(C(=O)Nc3nn[nH]n3)n2)cc1C, the inhibition in vivo at 3 mg/kg is reported as 32%.

Each compound was assayed on Rattus norvegicus (assay: Antiallergic activity against passive cutaneous anaphylaxis (PCA) in male Sprague-Dawley rats after 3.0 mg/kg oral administration). Conditions: not given.
Format: functional
Method in brief: as §1
Compound Nc1cccc(-c2cccc(C(=O)Nc3nn[nH]n3)n2)c1 has an inhibition in vivo at 3 mg/kg of 0%. In the case of CCc1ccc(-c2cc(Cl)cc(C(=O)Nc3nn[nH]n3)n2)cc1, the inhibition in vivo at 3 mg/kg is reported as 100%. With O=C(Nc1nn[nH]n1)c1cccc(-c2ccccc2)n1 the inhibition in vivo at 3 mg/kg was 74%. For CCCCc1ccc(-c2cc(C)cc(C(=O)Nc3nn[nH]n3)n2)cc1, the inhibition in vivo at 3 mg/kg was 67%. COc1cc(C(=O)Nc2nn[nH]n2)nc(-c2cccc(N)c2)c1 was tested, and the inhibition in vivo at 3 mg/kg was 41%. O=C(Nc1nn[nH]n1)c1cc(Cl)cc(-c2ccc(Cl)cc2)n1 was tested, and the inhibition in vivo at 3 mg/kg was 11%. In the case of Cc1cc(C(=O)Nc2nn[nH]n2)nc(-c2ccc(N)cc2)c1, the inhibition in vivo at 3 mg/kg is reported as 100%. In the case of COc1ccc(-c2cc(C)cc(C(=O)Nc3nn[nH]n3)n2)cc1, the inhibition in vivo at 3 mg/kg is reported as 43%. With COc1cc(C(=O)Nc2nn[nH]n2)nc(-c2ccccc2OC)c1 the inhibition in vivo at 3 mg/kg was 68%. In the case of CCCOc1cc(C(=O)Nc2nn[nH]n2)nc(-c2ccccc2)c1, the inhibition in vivo at 3 mg/kg is reported as 100%. COc1cccc(-c2cc(Cl)cc(C(=O)Nc3nn[nH]n3)n2)c1 was tested, and the inhibition in vivo at 3 mg/kg was 95%. For COc1cc(C(=O)Nc2nn[nH]n2)nc(-c2cc(OC)c(OC)c(OC)c2)c1, the inhibition in vivo at 3 mg/kg was 0%.

These compounds were tested on Rattus norvegicus (assay: Inhibition of passive cutaneous anaphylaxis in male Sprague-Dawley rats following 1 mg/kg p.o. administration; Not significant.). Conditions: route oral.
Format: functional
Method in brief: as §1
CCOc1cc(C(=O)Nc2nn[nH]n2)nc(-c2ccccc2)c1 gave an inhibition in vivo at 1 mg/kg of 29%. In the case of COc1cc(C(=O)Nc2nn[nH]n2)nc(-c2ccc(C(C)(C)C)cc2)c1, the inhibition in vivo at 1 mg/kg is reported as 29%. CCc1ccc(-c2cccc(C(=O)Nc3nn[nH]n3)n2)cc1 showed an inhibition in vivo at 1 mg/kg of 39%. With COc1cc(C(=O)Nc2nn[nH]n2)nc(-c2ccccc2OC)c1 the inhibition in vivo at 1 mg/kg was 41%. Work on Cc1ccc(-c2cc(C(C)C)cc(C(=O)Nc3nn[nH]n3)n2)cc1 yielded an inhibition in vivo at 1 mg/kg of 20%. Work on COc1cc(C(=O)Nc2nn[nH]n2)nc(-c2ccc(OC)c(OC)c2)c1 yielded an inhibition in vivo at 1 mg/kg of 18%. Cc1cc(C(=O)Nc2nn[nH]n2)nc(-c2cccc(N)c2)c1 was tested, and the inhibition in vivo at 1 mg/kg was 29%.

Each compound was assayed on Rattus norvegicus (assay: Antiallergic activity against passive cutaneous anaphylaxis (PCA) in male Sprague-Dawley rats after 1.0 mg/kg oral administration;p<0.1). Conditions: not given.
Format: functional
Method in brief: as §1
Work on O=C(Nc1nn[nH]n1)c1cccc(-c2ccccc2)n1 yielded an inhibition in vivo at 1 mg/kg of 36%. Work on CCCCc1ccc(-c2cc(C)cc(C(=O)Nc3nn[nH]n3)n2)cc1 yielded an inhibition in vivo at 1 mg/kg of 42%. For COc1cc(C(=O)Nc2nn[nH]n2)nc(-c2cccc(N)c2)c1, the inhibition in vivo at 1 mg/kg was 27%. For COc1cc(C(=O)Nc2nn[nH]n2)nc(-c2ccc(N)cc2)c1, the inhibition in vivo at 1 mg/kg was 50%. For CCCOc1cc(C(=O)Nc2nn[nH]n2)nc(-c2ccccc2)c1, the inhibition in vivo at 1 mg/kg was 27%.

These compounds were tested on Rattus norvegicus (assay: Antiallergic activity against passive cutaneous anaphylaxis (PCA) in male Sprague-Dawley rats after 10.0 mg/kg oral administration;p<0.1). Conditions: not given.
Format: functional
Method in brief: as §1
For Nc1cccc(-c2cccc(C(=O)Nc3nn[nH]n3)n2)c1, the inhibition in vivo at 10 mg/kg was 57%. In the case of COc1cc(C(=O)Nc2nn[nH]n2)nc(-c2cccc(N)c2)c1, the inhibition in vivo at 10 mg/kg is reported as 58%. For O=C(Nc1nn[nH]n1)c1cc(Cl)cc(-c2ccc(Cl)cc2)n1, the inhibition in vivo at 10 mg/kg was 63%. For COc1ccc(-c2cc(C)cc(C(=O)Nc3nn[nH]n3)n2)cc1, the inhibition in vivo at 10 mg/kg was 52%. Compound Cc1ccc(-c2cc(Cl)cc(C(=O)Nc3nn[nH]n3)n2)cc1C has an inhibition in vivo at 10 mg/kg of 58%.
